The results in this text go back to ChEMBL document CHEMBL1255380, “Small molecule-mediated disruption of Wnt-dependent signaling in tissue regeneration and cancer” (Nat Chem Biol, 2009).

The source made the active and inactive calls. The calls are words filed in the database; no cut-off is given here.

Assay [1] addresses T1, Protein-serine O-palmitoleoyltransferase porcupine (Homo sapiens) (UniProt Q9H237).
T1 sequence (whole entry): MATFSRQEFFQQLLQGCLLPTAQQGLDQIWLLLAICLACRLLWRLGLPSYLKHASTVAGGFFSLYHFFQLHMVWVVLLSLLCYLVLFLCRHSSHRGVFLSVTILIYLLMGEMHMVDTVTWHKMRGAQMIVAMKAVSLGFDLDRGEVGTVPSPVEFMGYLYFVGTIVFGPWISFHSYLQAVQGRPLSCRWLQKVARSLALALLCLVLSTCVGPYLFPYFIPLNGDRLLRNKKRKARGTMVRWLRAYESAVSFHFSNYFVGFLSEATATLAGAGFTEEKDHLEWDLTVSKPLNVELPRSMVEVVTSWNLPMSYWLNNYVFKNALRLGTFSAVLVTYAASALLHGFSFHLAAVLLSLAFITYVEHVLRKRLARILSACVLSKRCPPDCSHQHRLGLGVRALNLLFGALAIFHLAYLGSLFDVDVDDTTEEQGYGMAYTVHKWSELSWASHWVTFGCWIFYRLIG
Nature of the assay: Inhibition of porcn-mediated Shh palmitoylation in human DLD1 lysate by detergent solubility fractionation assessed as [3H]palmitate incorporation at 2.5 uM by autoradiography method.

Assay [2] can be described thus: Inhibition of Wnt3A/[…] pathway activity in mouse L cell expressing Wnt3a assessed as inhibition of […] accumulation at 5 uM after 24 hrs by Western blot analysis. It is filed as cell-based. On the technique in general: In western blotting, separated proteins are transferred to a membrane and probed.
Assay [3] is described as follows: Inhibition of Wnt3A/[…] pathway activity in mouse L cell expressing Wnt3a assessed as decrease in phosphorylated Dvl2 level at 5 uM after 24 hrs by Western blot analysis. Type of assay: cell-based.
The nature of assay [4]: Inhibition of Wnt3A/[…] pathway activity in mouse L cell expressing Wnt3a assessed as decrease in phosphorylated Lrp6 level at 5 uM after 24 hrs by Western blot analysis. Type of assay: cell-based.
The species entered for assay [5] is Danio rerio. Nature of the assay: Inhibition of caudal fin regeneration after mechanical resection in zebrafish at 10 uM after 7 days. Type of assay: functional, organism-based. A digest of the protocol:
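Zebrafish 3-6 months old anaesthetized in 0.02% Tricaine; half of caudal fin resected with razor blade; kept at 28°C in tank water with 10μM compound or DMSO; water and compound replenished daily over assay period.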

A short description of assay [6]: Inhibition of Notch pathway in mouse L cells at 2.5 uM.
The target of assay [7] is Axin-2 (Homo sapiens) (UniProt Q9Y2T1). Nature of the assay: Induction of Axin2 stabilization in human DLD1 cells assessed as inhibition of Wnt/beta-[…] pathway. Type of assay: cell-based. The note with it: DLD-1.
Axin-2 (Homo sapiens), sequence (Q9Y2T1 whole entry): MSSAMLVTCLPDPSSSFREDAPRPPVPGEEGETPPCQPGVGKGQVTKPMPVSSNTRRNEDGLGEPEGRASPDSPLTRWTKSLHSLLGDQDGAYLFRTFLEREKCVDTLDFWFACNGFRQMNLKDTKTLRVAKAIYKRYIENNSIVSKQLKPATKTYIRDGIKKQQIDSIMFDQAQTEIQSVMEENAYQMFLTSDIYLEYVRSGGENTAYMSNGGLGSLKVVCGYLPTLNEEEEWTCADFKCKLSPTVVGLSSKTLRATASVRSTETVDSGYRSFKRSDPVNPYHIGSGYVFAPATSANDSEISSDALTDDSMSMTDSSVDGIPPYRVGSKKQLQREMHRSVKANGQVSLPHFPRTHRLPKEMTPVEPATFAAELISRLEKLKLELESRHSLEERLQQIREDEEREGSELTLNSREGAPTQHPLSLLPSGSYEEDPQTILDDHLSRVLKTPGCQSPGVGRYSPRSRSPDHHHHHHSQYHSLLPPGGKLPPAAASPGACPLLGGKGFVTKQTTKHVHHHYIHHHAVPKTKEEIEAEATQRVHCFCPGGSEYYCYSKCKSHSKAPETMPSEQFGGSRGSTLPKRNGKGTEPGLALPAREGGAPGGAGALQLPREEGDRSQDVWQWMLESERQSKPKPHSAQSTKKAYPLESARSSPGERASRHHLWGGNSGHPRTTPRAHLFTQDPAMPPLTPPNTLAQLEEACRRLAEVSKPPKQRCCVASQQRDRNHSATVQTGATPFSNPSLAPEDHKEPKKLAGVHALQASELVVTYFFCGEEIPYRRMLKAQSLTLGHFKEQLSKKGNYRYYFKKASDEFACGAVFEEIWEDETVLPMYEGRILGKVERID
Assay [8] concerns the target T1, Protein-serine O-palmitoleoyltransferase porcupine (Homo sapiens). Nature of the assay: Displacement of IWP-PB from porcn in HEK293 lysate by Western blot analysis.
For assay [9] the target is unchanged. Nature of the assay: Inhibition of porcn-mediated Lrp6 maturation in human DLD1 lysate by detergent solubility fractionation assessed as [3H]palmitate incorporation at 2.5 uM by autoradiography method.
Assay [10] has the same target. Nature of the assay: Inhibition of porcn in HEK293 cell lysate by Western blot analysis. Type of assay: cell-free. The procedure, abridged: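 Lysate (10mM Na2HPO4 pH7.4, […], 1% NP-40) of HEK293 cells transfected with Porcn-myc preincubated 1 hr at 4°C with DMSO, linker or competitor, then NeutrAvidin resin plus biotinylated probe (0.17 mM); rotated overnight at 4°C, washed, eluate analysed by Western blot.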

Assay [11] has as its target Axin-2 (Homo sapiens) (UniProt Q9Y2T1). Nature of the assay: Binding affinity to Axin2 IWR-IS in HEK293 cells. It is filed as cell-based.
The target is the same in assay [12]. Nature of the assay: Binding affinity at Axin2 in HEK293 cells by Western blot method. It is filed as cell-based.
For assay [13] the target is unchanged. Nature of the assay: Induction of Axin2 accumulation in human DLD1 cells by Western blot analysis. Type of assay: cell-based. The note with it: DLD-1. The procedure, abridged:
(§1)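 DLD-1 cells exposed to IWR compound at 10μM for a 48 hr assay period; protein levels assessed by Western blot of cell lysates.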

The nature of assay [14]: Inhibition of Wnt3A/[…] pathway activity in mouse L cell expressing Wnt3a assessed as inhibition of […] accumulation at 10 uM after 24 hrs by Western blot analysis. Type of assay: cell-based.
Assay [15] can be described thus: Inhibition of Wnt3A/[…] pathway activity in mouse L cell expressing Wnt3a assessed as decrease in phosphorylated Dvl2 level at 10 uM after 24 hrs by Western blot analysis. Type of assay: cell-based.
Assay [16] is described as follows: Inhibition of Wnt3A/[…] pathway activity in mouse L cell expressing Wnt3a assessed as decrease in phosphorylated Lrp6 level at 10 uM after 24 hrs by Western blot analysis. Type of assay: cell-based.
Assay [17] is described as follows: Inhibition of Wnt2/beta-[…] pathway activity in mouse L cell expressing Wnt2 and STF assessed as decreased firefly luciferase reporter expression. It is filed as cell-based.
Assay [18] in a line: Inhibition of Wnt1/beta-[…] pathway activity in mouse L cell expressing Wnt1 and STF assessed as decreased firefly luciferase reporter expression. Type of assay: cell-based. In general terms: A reporter such as luciferase makes a cellular process visible.
Assay [19] can be described thus: Inhibition of Wnt3A/[…] pathway activity in mouse L cell expressing Wnt3A and STF assessed as decreased firefly luciferase reporter expression. It is filed as cell-based. A digest of the protocol:
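L-Wnt-STF cells (mouse L-cells stably carrying SuperTopFlash firefly luciferase reporter, control reporter and Wnt3A expression construct), ~5K per well; compounds added 24 hrs after seeding; luciferase activities read 24 hrs later; IC50s calculated from these dose-dependent assays.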

Assay [20] concerns DLD-1. Nature of the assay: Decrease in beta-[…] accumulation in human DLD1 cells expressing in APC mutant. It is filed as functional, cell-based.
Assay [21] relates to NCI-H460. In words: Antiproliferative activity against human H460 cells assessed as cellular ATP levels after 6 days by Cell-Titer Glow assay. Type of assay: functional, cell-based. The procedure, abridged:
(§2)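 Cancer cells seeded at 2.5K cells/well with carrier or compound, 0.5% DMSO final; medium with compound changed every 24 hrs for 5 days; on day 6 cellular ATP quantified by CellTiter-Glo luminescence.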

In assay [22] the test system is DLD-1. Nature of the assay: Antiproliferative activity against human DLD1 cells assessed as cellular ATP levels after 6 days by Cell-Titer Glow assay. Type of assay: functional, cell-based. The procedure, abridged: as §2
The test system of assay [23] is DU-145. In words: Antiproliferative activity against human DU145 cells assessed as cellular ATP levels after 6 days by Cell-Titer Glow assay. It is filed as functional, cell-based. The procedure, abridged:
as §2

In assay [24] the test system is DLD-1. Nature of the assay: Antiproliferative activity against human DLD1 cells overexpressing beta-[…] assessed as renilla luciferase activity after 6 days. Type of assay: functional, cell-based.
The target of assay [25] is Axin-1 (Homo sapiens) (UniProt O15169). Nature of the assay: Induction of Axin1 protein stabilization in human DLD1 cells by Western blot analysis. It is filed as cell-based. As to conditions: DLD-1. The procedure, abridged:
as §1

For assay [26] the target is unchanged. Nature of the assay: Induction of Axin1 protein stabilization in human H460 cells by Western blot analysis. Type of assay: cell-based.

Axin-1 (Homo sapiens), sequence (O15169 whole entry): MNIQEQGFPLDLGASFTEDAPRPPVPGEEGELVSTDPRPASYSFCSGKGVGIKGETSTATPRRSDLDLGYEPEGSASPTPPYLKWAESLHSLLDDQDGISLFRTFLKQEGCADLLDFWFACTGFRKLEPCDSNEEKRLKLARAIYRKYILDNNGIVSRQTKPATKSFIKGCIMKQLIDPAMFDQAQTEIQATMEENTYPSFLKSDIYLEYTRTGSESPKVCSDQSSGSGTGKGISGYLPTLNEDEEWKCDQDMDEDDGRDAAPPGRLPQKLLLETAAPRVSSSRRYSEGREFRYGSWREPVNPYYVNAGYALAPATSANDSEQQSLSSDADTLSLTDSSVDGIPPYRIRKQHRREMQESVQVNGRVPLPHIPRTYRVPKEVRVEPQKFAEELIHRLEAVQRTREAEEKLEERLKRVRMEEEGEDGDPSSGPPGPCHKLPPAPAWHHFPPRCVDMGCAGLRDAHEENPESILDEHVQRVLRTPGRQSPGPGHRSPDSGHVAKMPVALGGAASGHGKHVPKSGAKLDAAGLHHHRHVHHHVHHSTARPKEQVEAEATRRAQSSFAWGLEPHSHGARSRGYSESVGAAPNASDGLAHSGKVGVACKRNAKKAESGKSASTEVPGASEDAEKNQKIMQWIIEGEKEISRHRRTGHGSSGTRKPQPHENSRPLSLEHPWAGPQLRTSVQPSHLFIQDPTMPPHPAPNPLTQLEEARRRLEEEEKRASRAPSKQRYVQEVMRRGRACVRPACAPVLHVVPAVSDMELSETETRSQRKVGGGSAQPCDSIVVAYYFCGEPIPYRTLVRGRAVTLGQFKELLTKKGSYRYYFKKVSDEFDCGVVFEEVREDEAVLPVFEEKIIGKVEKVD

As for `Cc1ccc2nc(NC(=O)CSc3nc4c(c(=O)n3-c3ccc(F)cc3)SCC4)sc2c1`, the inhibition result in assay [1], in assay [5] and in assay [6] was “inactive” in each case. Moreover, the inhibition entry in [2], in assay [3] and in assay [4] was “Active” in each case.

As to `O=C(Nc1cccc2cccnc12)c1ccc(N2C(=O)[C@@H]3[C@H](C2=O)[C@H]2C=C[C@@H]3C2)cc1`, the inhibition entry in assay [5] is “inactive”. Moreover, the result in [7] was inactive.

With `COc1ccc(-n2nc(C(=O)NCC(=O)Nc3nc4ccc(OC)cc4s3)c3ccccc3c2=O)cc1`, the inhibition result in [8], in [2], in [3] and in assay [4] was “Active” each time. Moreover, the inhibition result in assay [9], in [1], in assay [5] and in assay [6] was “inactive” each time.

As for `Cc1ccc2nc(NC(=O)CSc3nc4c(c(=O)n3-c3ccc(CNC(=O)CCOCCOCCOCCNC(=O)CCCC[C@@H]5SC[C@@H]6NC(=O)N[C@@H]65)cc3)SCC4)sc2c1`, in assay [10], the “Inhibition (active/inactive)” value is “Active”. In addition, the result in [11] and in assay [12] was Active.

On to `COc1ccccc1-n1c(SCC(=O)Nc2nc3ccc(C)cc3s2)nc2c(c1=O)SCC2`, for which the inhibition entry in [1], in assay [5] and in assay [6] was “inactive” in each case. For the same compound, the inhibition entry in assay [2], in assay [3] and in assay [4] was “Active” in each case.

Take `N#Cc1ccccc1Cn1c(=O)n(CC2CCC(C(=O)NCc3ccccc3)CC2)c(=O)c2ccccc21` (stereo unspecified): in assay [13], the result was Active. The inhibition result in [14], in assay [17], in assay [18], in assay [19] and in assay [20] was “Active” each time. In addition, the inhibition entry in assay [15] and in [16] was “inactive” each time.

As for `O=C(CSc1nc2c(c(=O)n1-c1ccccc1)SCC2)Nc1nccs1`, in [10], the “Inhibition (active/inactive)” value was “Active”.

Take `Cc1ccc2nc(NC(=O)CSc3nc4c(c(=O)n3Cc3ccccc3)SCC4)sc2c1`: the “Inhibition (active/inactive)” value in [10] is “Active”.

On to `CC1Cc2nc(SCC(=O)Nc3nc4ccccc4s3)n(Cc3ccccc3)c(=O)c2S1` (stereo unspecified), for which the “Inhibition (active/inactive)” value in assay [10] was “Active”.

With `Cc1cccc2nc(Cn3c(=O)n(CC4CCC(C(=O)NCc5ccccc5)CC4)c(=O)c4ccccc43)cc(=O)n12` (stereo unspecified), the outcome in [13], in assay [22], in assay [23], in assay [25] and in assay [26] was Active. For the same compound, the inhibition result in [14], in assay [17], in assay [18], in assay [19], in [5] and in [20] was “Active” each time. In addition, the inhibition entry in assay [15] and in [16] was “inactive” throughout. Also, the outcome in assay [21] and in [24] was inactive.

With `O=C(O)c1ccc(N2C(=O)[C@@H]3[C@H](C2=O)[C@@H]2C=C[C@H]3C2)cc1`, the inhibition entry in assay [5] was “inactive”. Also, in assay [7], the result was inactive.

In the case of `O=C(NC1CCCC1)c1ccc(Cn2c(=O)c3ccccc3n(Cc3cc(=O)n4ccccc4n3)c2=O)cc1`, the result in assay [13] was Active. In addition, the inhibition result in [14], in assay [17], in [18], in assay [19] and in assay [20] was “Active” throughout. Besides, the inhibition result in assay [15] and in [16] was “inactive” throughout.
